This is an account of results in ChEMBL document CHEMBL1130209, “A novel series of 2,5-substituted tryptamine derivatives as vascular 5HT1B/1D receptor antagonists” (J Med Chem, 1997).

The target in data set [1] is T1, 5-hydroxytryptamine receptor 2C (Rattus norvegicus, UniProt P08909).
T1 sequence (P08909 whole entry): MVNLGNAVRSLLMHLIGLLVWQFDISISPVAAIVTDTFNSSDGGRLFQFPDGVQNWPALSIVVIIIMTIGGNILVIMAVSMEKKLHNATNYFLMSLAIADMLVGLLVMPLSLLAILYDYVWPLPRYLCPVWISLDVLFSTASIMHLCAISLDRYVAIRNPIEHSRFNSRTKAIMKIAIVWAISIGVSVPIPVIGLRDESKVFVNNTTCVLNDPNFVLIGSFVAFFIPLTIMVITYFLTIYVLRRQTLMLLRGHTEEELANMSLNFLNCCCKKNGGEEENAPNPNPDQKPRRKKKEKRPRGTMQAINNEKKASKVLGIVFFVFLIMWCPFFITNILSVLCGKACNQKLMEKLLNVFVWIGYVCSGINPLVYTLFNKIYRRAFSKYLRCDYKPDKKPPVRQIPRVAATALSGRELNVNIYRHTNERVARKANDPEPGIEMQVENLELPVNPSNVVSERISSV
Briefly: Affinity pKi for 5-hydroxytryptamine 2C receptor was measured in rat cortex homogenates. It counts as tissue-based. An outline of the steps:
(§1)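 Competition binding with rat cortex homogenate: radioligand near its KD plus a wide range of test drug concentrations in duplicate, 30 min at 27 °C. Buffer 50 mM TRIS-HCl, 5 mM CaCl₂, 0.1% (w/v) ascorbate, 10 mM pargyline. Nonspecific binding defined with excess cold 5HT. Rapid filtration with ice-cold buffer wash, liquid scintillation count. pKi is the mean of at least three estimates.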

The target in data set [2] is 5-hydroxytryptamine receptor 2B (Homo sapiens) (UniProt P41595). Briefly: The dissociation equilibrium constant (pKB=-log KB) of compound was determined against the vascular 5-hydroxytryptamine 2B receptor in the endothelium intact rabbit jugular vein. The following applies: Oryctolagus cuniculus; target entry is the homologue from another species.
Data set [3] concerns the target 5-hydroxytryptamine receptor 2A (Rattus norvegicus, UniProt P14842). In words: Affinity pKi for 5-hydroxytryptamine 2A receptor was measured in rat cortex homogenates. It counts as tissue-based. Summed up: as §1
The nature of data set [4]: Half life of compound was determined in mouse plasma. It counts as ADME, organism-based.
The target in data set [5] is T2, Adrenergic receptor alpha-1 (Rattus norvegicus, UniProt P15823+P23944+P43140).
T2 sequence (P15823 whole entry): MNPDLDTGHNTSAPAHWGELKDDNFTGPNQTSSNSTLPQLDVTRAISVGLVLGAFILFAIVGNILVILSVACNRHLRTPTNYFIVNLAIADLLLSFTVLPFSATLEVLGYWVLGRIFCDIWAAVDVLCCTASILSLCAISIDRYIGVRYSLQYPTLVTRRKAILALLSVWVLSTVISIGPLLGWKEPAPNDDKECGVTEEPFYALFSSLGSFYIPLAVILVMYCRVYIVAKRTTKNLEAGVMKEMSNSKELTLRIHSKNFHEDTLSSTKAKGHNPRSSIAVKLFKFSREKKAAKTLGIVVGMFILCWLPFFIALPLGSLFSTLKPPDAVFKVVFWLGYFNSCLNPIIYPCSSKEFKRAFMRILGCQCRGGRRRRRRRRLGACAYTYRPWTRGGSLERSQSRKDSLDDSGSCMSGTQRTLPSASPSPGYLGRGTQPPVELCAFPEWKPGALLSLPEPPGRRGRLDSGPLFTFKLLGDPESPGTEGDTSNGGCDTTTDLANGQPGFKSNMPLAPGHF
T2 sequence (P23944 whole entry): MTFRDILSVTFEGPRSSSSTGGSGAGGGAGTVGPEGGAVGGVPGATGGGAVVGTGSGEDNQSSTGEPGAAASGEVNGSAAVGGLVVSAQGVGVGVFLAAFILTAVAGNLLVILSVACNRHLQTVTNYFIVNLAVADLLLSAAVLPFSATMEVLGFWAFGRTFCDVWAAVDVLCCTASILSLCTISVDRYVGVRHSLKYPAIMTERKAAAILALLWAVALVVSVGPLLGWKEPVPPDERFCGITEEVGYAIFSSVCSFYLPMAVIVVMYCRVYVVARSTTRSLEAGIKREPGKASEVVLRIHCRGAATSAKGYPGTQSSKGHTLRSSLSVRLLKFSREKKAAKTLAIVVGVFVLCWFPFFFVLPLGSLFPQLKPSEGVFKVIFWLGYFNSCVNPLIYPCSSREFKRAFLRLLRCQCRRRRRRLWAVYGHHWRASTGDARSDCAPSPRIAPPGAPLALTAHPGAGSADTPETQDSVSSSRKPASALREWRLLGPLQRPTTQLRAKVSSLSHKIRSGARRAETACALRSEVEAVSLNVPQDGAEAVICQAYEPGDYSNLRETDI
T2 sequence (P43140 whole entry): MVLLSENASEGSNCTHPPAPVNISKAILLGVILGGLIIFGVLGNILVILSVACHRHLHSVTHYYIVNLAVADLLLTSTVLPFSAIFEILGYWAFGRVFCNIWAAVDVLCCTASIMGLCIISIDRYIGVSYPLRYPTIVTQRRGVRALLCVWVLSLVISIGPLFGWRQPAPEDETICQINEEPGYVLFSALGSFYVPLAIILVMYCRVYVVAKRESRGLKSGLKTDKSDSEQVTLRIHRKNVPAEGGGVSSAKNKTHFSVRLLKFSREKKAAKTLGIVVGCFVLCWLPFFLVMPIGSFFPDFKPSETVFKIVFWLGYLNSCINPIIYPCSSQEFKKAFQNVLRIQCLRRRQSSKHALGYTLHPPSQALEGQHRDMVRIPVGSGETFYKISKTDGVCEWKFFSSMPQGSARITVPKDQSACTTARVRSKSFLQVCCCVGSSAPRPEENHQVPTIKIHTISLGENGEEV
Briefly: Affinity pKi for Alpha-1 adrenergic receptor was measured in rat cortex homogenates. It counts as tissue-based. Summed up: as §1

The target in data set [6] is Adrenergic receptor alpha-2 (Homo sapiens) (UniProt P08913+P18825+P18089). Briefly: The dissociation equilibrium constant (pKB=-log KB) of compound was determined against the Alpha-2 adrenergic receptor. It counts as protein assay. The following applies: Oryctolagus cuniculus.
The target of data set [7] is Adrenergic receptor alpha-1 (Homo sapiens) (UniProt P35348+P25100+P35368). Briefly: The dissociation equilibrium constant (pKB=-log KB) of compound was determined against the Alpha-1 adrenergic receptor in the rabbit thoracic aorta. It counts as tissue-based. The following applies: Oryctolagus cuniculus, target entry is the homologue from another species. Summed up:
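Rabbit thoracic aorta rings (3 mm) given pargyline 500 μM for 30 min and tensioned twice to 3.0 g. L-phenylephrine 10 μM checks viability and gives the reference contracture. After washout, test compound at 30 μM for 60 min, then a cumulative L-phenylephrine curve.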

For data set [8], the target named is D(2) dopamine receptor (Rattus norvegicus, UniProt P61169). In words: Affinity pKi for Dopamine receptor D2 was measured in rat cortex homogenates. It counts as tissue-based. An outline of the steps: as §1
The nature of data set [9]: Half life of compound was determined in rat plasma. It counts as ADME, organism-based.

Chain of 5-hydroxytryptamine receptor 2B (Homo sapiens) (P41595 whole entry): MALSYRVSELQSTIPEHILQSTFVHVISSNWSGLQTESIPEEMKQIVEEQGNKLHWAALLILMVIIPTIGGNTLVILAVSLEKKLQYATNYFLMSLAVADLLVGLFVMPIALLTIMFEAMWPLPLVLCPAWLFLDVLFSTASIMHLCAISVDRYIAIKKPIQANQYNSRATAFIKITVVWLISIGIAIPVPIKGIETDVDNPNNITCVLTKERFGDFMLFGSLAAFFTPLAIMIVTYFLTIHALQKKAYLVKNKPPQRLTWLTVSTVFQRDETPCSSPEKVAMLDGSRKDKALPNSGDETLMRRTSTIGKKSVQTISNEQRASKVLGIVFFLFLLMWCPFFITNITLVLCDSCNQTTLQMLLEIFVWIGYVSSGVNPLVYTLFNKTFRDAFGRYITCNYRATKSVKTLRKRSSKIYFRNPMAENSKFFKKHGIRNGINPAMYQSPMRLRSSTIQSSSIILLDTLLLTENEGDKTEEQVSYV
Chain of D(2) dopamine receptor (P61169 whole entry): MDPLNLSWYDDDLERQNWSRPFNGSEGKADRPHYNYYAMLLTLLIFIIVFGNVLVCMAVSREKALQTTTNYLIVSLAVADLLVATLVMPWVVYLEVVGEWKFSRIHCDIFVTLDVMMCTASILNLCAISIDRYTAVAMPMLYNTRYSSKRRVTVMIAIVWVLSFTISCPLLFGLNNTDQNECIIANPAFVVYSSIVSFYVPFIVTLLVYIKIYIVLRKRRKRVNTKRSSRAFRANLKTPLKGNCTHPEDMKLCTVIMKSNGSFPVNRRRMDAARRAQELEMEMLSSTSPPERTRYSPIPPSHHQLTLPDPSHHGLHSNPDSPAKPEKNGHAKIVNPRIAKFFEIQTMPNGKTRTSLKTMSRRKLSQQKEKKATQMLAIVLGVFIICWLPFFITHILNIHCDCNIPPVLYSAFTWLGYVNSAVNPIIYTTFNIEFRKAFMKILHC
Chain of 5-hydroxytryptamine receptor 2A (P14842 whole entry): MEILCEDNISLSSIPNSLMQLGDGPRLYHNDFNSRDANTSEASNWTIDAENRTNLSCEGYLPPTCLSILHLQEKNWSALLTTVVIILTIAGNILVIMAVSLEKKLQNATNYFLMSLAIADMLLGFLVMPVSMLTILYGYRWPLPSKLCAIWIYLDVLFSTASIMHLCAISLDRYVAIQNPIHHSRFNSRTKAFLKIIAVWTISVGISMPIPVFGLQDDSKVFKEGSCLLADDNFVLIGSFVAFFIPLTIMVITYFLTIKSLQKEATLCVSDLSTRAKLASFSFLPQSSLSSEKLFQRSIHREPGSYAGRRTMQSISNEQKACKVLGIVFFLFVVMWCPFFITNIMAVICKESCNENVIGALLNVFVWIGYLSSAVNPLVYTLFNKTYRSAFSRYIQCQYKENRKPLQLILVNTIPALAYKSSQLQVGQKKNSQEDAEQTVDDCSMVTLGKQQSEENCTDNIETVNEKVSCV

Take `CCOC(=O)c1[nH]c2ccc(CCN3C(=O)CNC3=O)cc2c1CCN(C)C`: the Ki in [1] was 5.5 µM; in [3], 7.94 µM; in data set [8], 10.7 µM. For the same molecule, the pKB is less than 5 in data set [2], less than 5 in data set [6] and 5.43 in data set [7]. Also, the half-life in data set [4] stood at 12 min; in data set [9], 15 min. Moreover, the “Log Ki” value in data set [5] is -4.95.

For orientation: Ki means a dissociation constant, usually derived from enzyme kinetics or from competition with a known ligand. Low values mean higher affinity, high ones lower affinity. Usually pKB stands for the negative decadic logarithm of the KB, by convention in mol/L. Low values mean a high KB, high ones a low KB. A word on the half-life: it is how long it takes for the measured level to halve. A high value points to slow decline.
